A selection: hits, their analogues and other compounds. The true share with any hit is near 2.1%.
IMP-1 inh = inhibitors of Pseudomonas aeruginosa IMP-1 metallo-beta-lactamase; AID 1556; purified IMP-1, nitrocefin hydrolysis, epi-absorbance fluorescence; inhibition, % at 5.6 µM; 290,000 compounds, 0.45% hits;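 active = inhibition above the mean plus 3 SD of all compounds in the same screening run, cut at about 4.5% in these data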;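 also: 0% = IMP-1 with DMSO and 100% = DMSO wells lacking enzyme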
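Assay system: purified IMP-1; Quantity: IMP-1 0.2 nM before substrate addition; Medium: HEPES buffer pH 7.1 with ZnSO4 and Brij 35; Incubation: 15 min enzyme–compound preincubation, then 25 min nitrocefin reaction, 25 °C; Signal: fluorescence quenching readout, ex 480/em 530 nm; Controls: DMSO with and without IMP-1; Repeats: singlicate testing.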
VIM-2 inhibitor = blocks Pseudomonas aeruginosa VIM-2 metallo-beta-lactamase | inhibition, % at 5.6 µM | purified VIM-2, nitrocefin hydrolysis, epi-absorbance fluorescence | 290,000 compounds, 0.89% hits;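 active = inhibition above the mean of all tested compounds plus 3 SD, cutoff set per screening run, cut at about 7.5% in these data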;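 also: red hydrolysis product quenches plate fluorescence so inhibitors raise well fluorescence; 0% = enzyme with DMSO and 100% = DMSO without enzyme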
MsrA inh = bovine MsrA inhibition; purified bovine MsrA, absorbance read-out; inhibition, % at 15.5 µM; 360,000 compounds, 0.75% hits; AID 651718;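 also: 0% = vehicle wells with enzyme and 100% = reference inhibitor wells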
PKA-R2B activ = PKA-R2B complex activation. P22694+P31323. 340,000 compounds, 0.079% hits. activation, % at 11.4 µM. PKA-R2B holoenzyme dissociation, Cy5-IP20 fluorescence polarization; R2B truncated from residue 108, S112A mutant; 0% DMSO only, 100% 113 µM cGMP;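 active = activation above a cutoff set at the mean over all compounds plus 3 SD, cut at about 18% in these data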;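 also: higher means more holoenzyme dissociation and a rise in polarization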
Target sequence (P31323 whole entry, looked up, other chains not shown, the tested form may be a part): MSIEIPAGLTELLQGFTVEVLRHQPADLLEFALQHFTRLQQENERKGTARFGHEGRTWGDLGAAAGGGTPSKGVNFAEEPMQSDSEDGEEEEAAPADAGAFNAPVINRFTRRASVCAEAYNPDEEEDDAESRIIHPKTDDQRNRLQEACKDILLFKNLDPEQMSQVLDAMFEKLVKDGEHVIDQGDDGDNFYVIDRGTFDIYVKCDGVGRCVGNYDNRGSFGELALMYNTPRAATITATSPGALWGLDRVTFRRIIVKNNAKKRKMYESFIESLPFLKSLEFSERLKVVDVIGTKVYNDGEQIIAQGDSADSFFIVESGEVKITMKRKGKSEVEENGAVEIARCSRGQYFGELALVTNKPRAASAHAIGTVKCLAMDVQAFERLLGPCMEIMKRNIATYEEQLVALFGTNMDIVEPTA
MsrA act = bovine methionine sulfoxide reductase A activation. purified bovine MsrA, absorbance read-out. activation, % at 10.6 µM. 360,000 compounds, 0.3% hits; in the data active = activation above about 7.5%;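 also: 0% = vehicle and 100% = reference activator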
PKA-R1A act = activates the PKA-R1A holoenzyme complex; P00514+P68181; PKA-R1A dissociation, Cy5-IP20 fluorescence polarization; scaled: DMSO 0%, 113 µM cGMP 100%; activation, % at 11.4 µM; 340,000 compounds, 0.083% hits; AID 504707;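 active = percent activation above the mean of all tested compounds plus 3 SD, cut at about 19% in these data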;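 also: higher means more PKAc released from R1A so a rise in polarization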
MsrA conf = bovine MsrA inhibition, confirmed | shares compounds with MsrA inh | purified bovine MsrA, absorbance read-out | inhibition, % at 15.5 µM | 2,300 compounds, 41% hits;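 also: coupled to thioredoxin reductase with NADPH and selenocystamine and DMSO as substrate; 0% = vehicle only and 100% = full effect of reference inhibitor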
Active calls of the source: *. Rule as the data show it, unless noted: active = inhibition above about 4.5%; inactive = the rest.

Screening FC(F)(F)c1ccc(N=Cc2sc(N3CCOCC3)nc2-c2ccccc2)cc1 returned IMP-1 inh -3, VIM-2 inhibitor -4, MsrA inh 18*, PKA-R2B activ -9, MsrA act -2, PKA-R1A act -6 and MsrA conf 17*.
Cc1ccc(-c2ccc(/C=N/NC(=O)c3ccccc3O)o2)cc1 was read as IMP-1 inh 0 and VIM-2 inhibitor -1.
Screening Cc1cc(Nc2cc(C(F)(F)F)cc(C(F)(F)F)c2)cc(=O)n1-c1cc(C(F)(F)F)cc(C(F)(F)F)c1 returned MsrA inh -1.
C#CCN(C[C@H]1[C@H](OC(=O)NCCCCCC)[C@H](OC(=O)NCCCCCC)CN(C(=O)OC(C)C)N1C(=O)OC(C)C)S(=O)(=O)c1ccc(C)cc1 was read as MsrA inh 1.
For CCN(CC)c1ccc(C(=O)c2ccccc2C(=O)O)c(O)c1 the results were IMP-1 inh -1, VIM-2 inhibitor -1, MsrA inh 4.7*, PKA-R2B activ 1, MsrA act -4, PKA-R1A act 4 and MsrA conf 4.8*.
O=C(N/N=C/c1ccccc1)c1ccco1 was read as IMP-1 inh -1, VIM-2 inhibitor -4, MsrA inh 1, PKA-R2B activ -7, MsrA act 7 and PKA-R1A act -2.
CC(=O)NN1C(=O)c2ccc3c4c(ccc(c24)C1=O)C(=O)N(NC(C)=O)C3=O was read as IMP-1 inh 0, VIM-2 inhibitor 0, MsrA inh 29*, PKA-R2B activ -1, MsrA act -4, PKA-R1A act -4 and MsrA conf 22*.
For Cc1ccsc1/C=N/NC(=O)c1ccco1 the results were IMP-1 inh -3, VIM-2 inhibitor -4, MsrA inh 5.6*, PKA-R2B activ 2, MsrA act -4, PKA-R1A act -4 and MsrA conf 5.8*.
N#Cc1cccc(NC(=O)c2cc(C3CCCCN3C(=O)c3ccccn3)on2)c1 (stereo unspecified) was read as MsrA inh -1 and MsrA act -1.
Screening COc1cc(-c2ccc(Nc3ccccc3C(=O)O)c(OC)c2)ccc1Nc1ccccc1C(=O)O returned IMP-1 inh -3, VIM-2 inhibitor 0, MsrA inh 4.9*, PKA-R2B activ 2, MsrA act -7, PKA-R1A act 6 and MsrA conf 5.3*.
For CCCN1/C(=C(\C#N)C2=NS(=O)(=O)c3ccccc32)N(C)c2ccccc21 the results were MsrA inh 2, PKA-R2B activ -2, MsrA act 2 and PKA-R1A act 1.
CCN(CC)c1ccc(C=Nc2ccc(C#N)cc2)c(O)c1 was read as IMP-1 inh -3, VIM-2 inhibitor -2, MsrA inh 7.6*, PKA-R2B activ -9, MsrA act -14, PKA-R1A act -7 and MsrA conf 5.6*.
For COc1ccc2cc3cc(C(=O)NCC4CCCO4)oc3nc2c1 (stereo unspecified) the results were IMP-1 inh -3, VIM-2 inhibitor 1, MsrA inh 6.2*, PKA-R2B activ -13, MsrA act -5, PKA-R1A act 1 and MsrA conf 4.
For COC(=O)CSc1nc(N)c(C#N)c(-c2ccco2)c1C#N the results were IMP-1 inh -4, VIM-2 inhibitor 1, MsrA inh 3, PKA-R2B activ -3, MsrA act -6 and PKA-R1A act -14.
For CC12CCC(/C(=C/NNc3ccc([N+](=O)[O-])cc3[N+](=O)[O-])C1=O)C2(C)C (stereo unspecified) the results were MsrA inh 1, PKA-R2B activ 1, MsrA act 0 and PKA-R1A act -5.
CCN(c1ccc(OC)cc1)S(=O)(=O)c1cc(-c2cc(C)no2)ccc1C(C)C was read as IMP-1 inh -3, VIM-2 inhibitor -3, MsrA inh 1, PKA-R2B activ -1, MsrA act 0 and PKA-R1A act -5.
For Nc1n[nH]c(N)c1N=Nc1ccc(Cl)cc1 the results were IMP-1 inh -4, VIM-2 inhibitor -4, MsrA inh 6.1*, PKA-R2B activ -8, MsrA act -5, PKA-R1A act -1 and MsrA conf 3.
